Calls of active or inactive are those of the source. No cut-off for these calls is given here.
Assays:
[1] = Inhibition of CutC in Escherichia coli MS 200-1 assessed as reduction in d9-TMA formation using d9-choline chloride as substrate incubated for 4 hrs under anaerobic condition by LC-MS-MS analysis
[2] = target: T1, Choline trimethylamine-lyase (Desulfovibrio alaskensis, UniProt Q30W70); test: (§1) Inhibition of N-terminal His6-tagged Desulfovibrio desulfuricans G20 CutC encoding 52 residues assessed as reduction in acetaldehyde using choline as substrate in presence of NADH-dependent yeast alcohol dehydrogenase by UV-Vis absorbance based assay
T1 sequence (Q30W70 whole entry): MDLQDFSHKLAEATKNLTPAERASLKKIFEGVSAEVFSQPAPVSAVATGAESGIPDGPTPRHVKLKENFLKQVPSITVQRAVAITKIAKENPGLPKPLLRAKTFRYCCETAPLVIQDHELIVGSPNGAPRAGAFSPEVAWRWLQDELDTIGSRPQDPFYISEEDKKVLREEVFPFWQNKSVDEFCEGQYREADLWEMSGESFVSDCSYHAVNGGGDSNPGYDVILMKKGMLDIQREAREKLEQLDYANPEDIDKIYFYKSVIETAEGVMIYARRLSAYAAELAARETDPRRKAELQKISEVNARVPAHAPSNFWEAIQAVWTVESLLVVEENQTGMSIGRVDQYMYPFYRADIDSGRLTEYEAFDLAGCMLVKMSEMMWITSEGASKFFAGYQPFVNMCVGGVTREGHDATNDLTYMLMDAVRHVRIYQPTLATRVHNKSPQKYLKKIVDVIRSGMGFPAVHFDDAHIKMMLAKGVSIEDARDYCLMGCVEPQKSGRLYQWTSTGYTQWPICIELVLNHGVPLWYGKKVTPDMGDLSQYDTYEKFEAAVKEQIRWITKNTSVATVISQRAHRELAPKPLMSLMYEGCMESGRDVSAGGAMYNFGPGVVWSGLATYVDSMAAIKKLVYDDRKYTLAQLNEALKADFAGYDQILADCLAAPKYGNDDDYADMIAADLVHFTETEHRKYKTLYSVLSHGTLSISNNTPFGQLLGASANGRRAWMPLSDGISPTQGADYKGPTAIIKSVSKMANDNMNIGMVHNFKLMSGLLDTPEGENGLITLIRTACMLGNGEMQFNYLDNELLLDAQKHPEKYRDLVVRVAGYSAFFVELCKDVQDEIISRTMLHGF

[3] = Metabolic stability in human intestinal S9 fraction assessed as parent compound remaining at 33 uM incubated for 2 hrs by LC/MS/MS analysis; type: ADME, subcellular, Intestine; conditions: read-out: Stabilty
Outline: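 Mixed-gender human intestinal S9 (4 mg mL−1 stock) in 100 mM potassium phosphate pH 7.4 with NADPH cofactor, 6 mM MgCl2 and 1 mM EDTA. Compound at 33 μM final, in triplicate, 2 h at 37 °C. No-cofactor negative control. Supernatant diluted and percent intact compound quantified by LC-MS/MS.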

[4] = Inhibition of CutC (unknown origin) in human feces assessed as reduction in TMA production using choline as substrate by LC-MS/MS analysis; type: tissue-based, Bacteria
[5] = target: T2, Choline trimethylamine-lyase (Desulfovibrio alaskensis) (UniProt Q30W70); test: as §1
T2 sequence (whole entry): T1 sequence (Q30W70 whole entry)

Bacteria [6] = test: Non-competitive inhibition of CutC (unknown origin) assessed as reduction in Vmax with constant Km using choline as substrate at 5 uM by Lineweaver-Burk plot based Michelis-Menten analysis
Outline: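 D. desulfuricans G20 CutC (20 μM) activated by CutD (40 μM) with dithionite (150 μM) and SAM (200 μM), anaerobic, in 50 mM potassium phosphate pH 8.0 with 50 mM KCl for 1 h, then diluted 20-fold. Coupled to yeast ADH (0.4 μM) with NADH (200 μM). Choline varied, inhibitor absent or at 5 μM. A340 read every 20 s for 10 min. Kinetics by Michaelis–Menten and Lineweaver–Burk plots, n = 3.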

Bacteria [7] = test: Binding affinity to CutD (unknown origin) by CM5 sensor chip immobilization based surface plasmon resonance analysis
[8] = (§2) Binding affinity to CutC (unknown origin) by CM5 sensor chip immobilization based surface plasmon resonance analysis; design: species or system Bacteria
Bacteria [9] = test: as §2
Escherichia coli = test: Effect on d9-choline uptake in Escherichia coli MS 200-1 at 50 uM incubated for 15 mins by LC-MS/MS analysis; type: functional
Saccharomyces cerevisiae = test: Effect on alcohol dehydrogenase activity in yeast at 5 to 50 uM in presence of NADH by colorimetric assay; conditions: dose 5-50 µM

Compound | EC50 [1] | IC50 [2] | remaining at 2 h, 33 µM [3] | further results
COc1cc(CCNC(=O)NC2CCCCC2CO)ccc1F (stereo unspecified) | 409 µM | 212 µM | > 90% | 
C[N+](C)(C)CC=O [BETAINE ALDEHYDE] |  | 26 µM |  | 
Cc1ccc(-n2nc(NC3CCN(C(N)=O)CC3)cc2C)cc1 | > 1000 µM | > 500 µM | > 90% | 
CN1CC=C[C@H](O)C1 | 11 µM |  |  | EC50 [4]: 83.9 µM
CN1CCC(NC(=O)NCCNc2ccccn2)CC1 | 354 µM | 199 µM | > 90% | 
O=C(NCc1nc(-c2ccccc2)n[nH]1)NC1CCC(O)CC1 (stereo unspecified) | 79 µM | 49 µM | > 90% | 
Cc1cccc(NC2CCN(C(=O)Nc3cn[nH]c3)CC2)n1 | 143 µM | 85 µM | > 90% | 
O=C1NCCCCC1NC(=O)N1CCCc2cc(F)ccc21 (stereo unspecified) | > 1000 µM | > 500 µM | > 90% | 
O=C(NC1CCCCC1CO)c1cc(F)cc2[nH]cnc12 (stereo unspecified) | > 1000 µM | > 500 µM | > 90% | 
CC(O)CNC(=O)NC1CCN(Cc2ccccn2)CC1 (stereo unspecified) | 87 µM | 73 µM | > 90% | 

Continued, in another order:

EC50 [1] | IC50 [2] | remaining at 2 h, 33 µM [3] | Compound | further results
> 1000 µM | > 500 µM | > 90% | O=C(CCc1ccccc1OC(F)(F)F)NC1CCCCNC1=O (stereo unspecified) | 
5.4 µM | 2.4 µM | > 90% | O=C(NC1CC1)C1CCN(Cc2nc3cc(F)ccc3o2)CC1 | EC50 [4]: 38 µM; inhibition [5]: Dose-dependent effect; inhibition (Bacteria [6]): Active; Activity (Bacteria [7]): Active; Kd [8]: 4.05 µM; Activity (Bacteria [9]): Dose-dependent effect; Activity (Escherichia coli): inactive; Activity (Saccharomyces cerevisiae): inactive
376 µM | 210 µM | > 90% | CC(C)Nc1cccc(C(=O)NCCCN2CCC(O)CC2)c1 | 
488 µM | 301 µM | > 90% | O=S(=O)(NCC1CCCC1O)c1ccc2cn[nH]c2c1 (stereo unspecified) | 
> 1000 µM | > 500 µM | > 90% | Cc1cc(C(=O)NC2CCNCC2)no1 | 
175 µM | 110 µM | > 90% | Cn1c(N)nc2c(ncn2[C@@H]2O[C@H](CO)[C@@H](O)[C@H]2O)c1=O | 
298 µM | 167 µM | > 90% | O=C(Nc1ccc(N2CCOCC2)nc1)NC1CCCCNC1=O (stereo unspecified) | 

Reference: ChEMBL document CHEMBL4715687, “A benzoxazole derivative as an inhibitor of anaerobic choline metabolism by human gut microbiota” (RSC Med Chem, 2020)
